Data from ChEMBL document CHEMBL1142312, “Anti-Plasmodium activity of tetrazolium salts” (Bioorg Med Chem, 2008).
Values joined by “and” are separate entries in the source; they are usually repeats but may differ in a detail not shown here. Identical values can stand only once.

What was measured:
[1] = Ratio of IC50 for CHO cells to IC50 for Plasmodium falciparum; format: functional
Plasmodium falciparum = assay: Antimalarial activity against Plasmodium falciparum in LDH reporter assay; format: functional, organism-based
In short: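 P. falciparum line ItG cultured in O+ human erythrocytes in RPMI-1640 with 10% human serum and 50 μM hypoxanthine. Twofold serial dilutions from 10 mg/mL DMSO stock, 2% hematocrit, 2% parasitemia. Incubated 72 h at 37 °C under 95% N2/3% CO2/2% O2. Parasite LDH assay read at 650 nm after 1 h. IC50 by non-linear regression, mean ± SE of four determinations.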

[2] = (§1) Toxicity in CHO cells; format: cell-based, Cricetulus griseus; conditions: Chinese hamster (Cricetulus griseus), CHO cells
In short: (§2)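 CHO cells grown to 50% confluency in RPMI-1640 with 10% fetal calf serum, 25 mM Hepes and gentamicin. Serial dilutions made from a 10 mg/mL DMSO stock; DMSO-only controls. After 48 h, MTT (10 mg/mL in medium) added for 1 h, then DMSO added and absorbance read at 650 nm. IC50 by non-linear regression of dose–response; mean ± SE of four determinations.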

CHO = assay: as §1; format: cell-based, Cricetulus griseus; conditions: cho; in short: as §2
[3] = Inhibition of glutathione reduction of nitrotetrazolium blue chloride

Row | IC50 (Plasmodium falciparum) | IC50 (Plasmodium falciparum; Plasmodium falciparum) [µM] | SMILES | Ratio IC50 [1] | IC50 [2] [µM] | IC50 (CHO) [µM] | IC50 [3] [µM]
1 | 9.1 µM and 4.5 µM |  | O=[N+]([O-])c1ccc(-[n+]2nc(-c3ccccc3)nn2-c2ccccc2)cc1.[Cl-] | 1.8 and 2.7 | 16.2 | 12 | 
2 |  |  | O=S(=O)(O)c1cc(N=C=S)ccc1/C=C/c1ccc(N=C=S)cc1S(=O)(=O)O |  |  |  | 31
3 |  |  | CC(=O)Nc1ccc(/C=C/c2ccc(N=C=S)cc2S(=O)(=O)O)c(S(=O)(=O)O)c1 |  |  |  | 2.7
4 |  | 0.8 | COc1ccc(-n2nc(-c3ccccc3)n[n+]2-c2ccccc2)cc1.[Cl-] | 8.1 | 6.5 |  | 
